Assay results reported in ChEMBL document CHEMBL4732210, “Discovery of new phenyl sulfonyl-pyrimidine carboxylate derivatives as the potential multi-target drugs with effective anti-Alzheimer's action: Design, synthesis, crystal structure and in-vitro biological evaluation” (Eur J Med Chem, 2021).
pIC50, pKi: −log10 of the molar value.

Assays:
Acetylcholinesterase [1] = target: T1, Acetylcholinesterase (Homo sapiens, UniProt P22303); assay: Inhibition of AChE in human erythrocytes using acetylthiocholineiodide as substrate pre-incubated for 10 mins followed by substrate addition and measured for 6 mins by DTNB reagent based Ellman's method; format: cell-based, Erythrocyte
T1 sequence (P22303 whole entry): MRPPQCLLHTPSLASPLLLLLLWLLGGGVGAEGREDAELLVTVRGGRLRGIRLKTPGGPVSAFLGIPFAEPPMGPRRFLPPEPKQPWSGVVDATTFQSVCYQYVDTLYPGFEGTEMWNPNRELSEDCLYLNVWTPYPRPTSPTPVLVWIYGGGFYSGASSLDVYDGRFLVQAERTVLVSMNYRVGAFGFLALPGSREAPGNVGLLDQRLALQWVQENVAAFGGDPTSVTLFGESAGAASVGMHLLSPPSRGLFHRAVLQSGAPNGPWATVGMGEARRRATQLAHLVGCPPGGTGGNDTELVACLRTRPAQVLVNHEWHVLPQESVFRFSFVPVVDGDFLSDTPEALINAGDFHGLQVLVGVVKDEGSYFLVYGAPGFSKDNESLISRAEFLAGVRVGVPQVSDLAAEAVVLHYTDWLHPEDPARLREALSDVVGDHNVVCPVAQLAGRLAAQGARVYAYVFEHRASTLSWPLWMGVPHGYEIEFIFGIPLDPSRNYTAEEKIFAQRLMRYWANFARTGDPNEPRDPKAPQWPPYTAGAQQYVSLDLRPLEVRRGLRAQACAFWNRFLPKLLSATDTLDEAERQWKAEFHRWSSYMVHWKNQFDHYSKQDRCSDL

Cholinesterase [2] = target: T2, Cholinesterase (Homo sapiens, UniProt P06276); assay: Inhibition of BuChE in human serum using butyrylthiocholineiodide as substrate pre-incubated for 10 mins followed by substrate addition and measured for 6 mins by DTNB reagent based Ellman's method; format: cell-free
T2 sequence (P06276 whole entry): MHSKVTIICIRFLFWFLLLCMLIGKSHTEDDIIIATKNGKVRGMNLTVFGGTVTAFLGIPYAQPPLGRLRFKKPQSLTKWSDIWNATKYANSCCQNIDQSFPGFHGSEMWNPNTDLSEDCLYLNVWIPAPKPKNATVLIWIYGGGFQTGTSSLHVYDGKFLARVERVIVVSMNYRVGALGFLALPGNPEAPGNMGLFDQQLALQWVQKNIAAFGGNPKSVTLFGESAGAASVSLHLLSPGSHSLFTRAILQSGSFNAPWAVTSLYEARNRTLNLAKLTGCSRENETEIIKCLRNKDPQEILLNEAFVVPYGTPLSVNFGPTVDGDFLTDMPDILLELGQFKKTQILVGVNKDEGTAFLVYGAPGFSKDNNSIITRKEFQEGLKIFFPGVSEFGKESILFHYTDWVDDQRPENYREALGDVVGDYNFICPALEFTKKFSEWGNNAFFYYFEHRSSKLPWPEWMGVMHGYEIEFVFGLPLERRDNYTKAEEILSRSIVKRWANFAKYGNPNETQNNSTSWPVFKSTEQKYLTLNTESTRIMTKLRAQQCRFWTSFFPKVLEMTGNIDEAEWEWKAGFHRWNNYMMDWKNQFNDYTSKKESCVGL
Method in brief: (§1)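 AChE from human erythrocytes at 0.25 U/ml in 20 mM HEPES pH 8 with 0.1% Triton X-100, or BuChE from human serum at 0.25 U/ml in 0.1% gelatine. Substrate ATCI or BTCI at […], DTNB […], in 0.1 M PBS pH 7.4. Enzyme and inhibitor (DMSO stock, five concentrations) preincubated 10 min, then substrate added; rate followed 6 min at 37 °C. Non-enzymatic blank subtracted. Triplicates; IC50 from log concentration–percent inhibition curves.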

Acetylcholinesterase [3] = target: T1, Acetylcholinesterase; assay: Inhibition of AChE (unknown origin) by DTNB reagent based Ellman's method
Method in brief: as §1, with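 “Ellman assay with DTNB read at 412 nm. AChE” for “AChE”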

Cholinesterase [4] = target: T2, Cholinesterase; assay: Inhibition of BuChE (unknown origin) by DTNB reagent based Ellman's method
Method in brief: as §1, with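 “Ellman assay with DTNB read at 412 nm. AChE” for “AChE”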

[5] = Permeability of the compound measured after 16 hrs by PAMPA-BBB assay
Acetylcholinesterase [6] = target: T1, Acetylcholinesterase; assay: Non-competitive inhibition of AChE in human erythrocytes measured at 2 mins interval for 10 mins by Dixon plot analysis; format: cell-based, Erythrocyte
Method in brief: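 Human AChE kinetics in the Ellman DTNB assay. Inhibitor at 25, 50 and 100 nM, each with six ATCI concentrations, against an inhibitor-free series. Activity read every 2 min over 10 min. Km and Vmax from Michaelis–Menten non-linear regression; mechanism from Lineweaver–Burk plots; Ki from Dixon plot over four inhibitor concentrations and from slope/intercept replots. Triplicate.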

[7] = Neuroprotective activity in human MC65 cells cultured in TC-deficient medium assessed as inhibition of TC-deficiency induced oxidative stress by measuring increase in cell viability at 60 to 80 uM measured after 12 hrs by MTT assay relative to cells cultured in tetracycline containing medium; format: functional; details: dose 60-80 µM
Method in brief: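 MC65 cells grown in MEM, PBS-washed and resuspended in MEM, then seeded at 5×10⁴ cells/well with or without TC. Compounds (80–1 μM) added to TC-free wells and incubated 12 h at 37 °C. MTT (5 mg/ml) added for a further 4 h; formazan dissolved in DMSO:H₂O 1:1 and read at 570 nm. Viability expressed as % of +TC control. Triplicate wells, three runs.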

| SMILES | pIC50 (Acetylcholinesterase [1]) | pIC50 (Cholinesterase [2]) | other results |
| --- | --- | --- | --- |
| CCOC(=O)c1c(C)nc(N2CCN(S(=O)(=O)c3ccc(NC(C)=O)cc3)CC2)nc1-c1ccc(OC)cc1 | 6.88 | < 6.70 |  |
| CCOC(=O)c1c(C)nc(N2CCN(S(=O)(=O)c3ccc(N)c(Cl)c3)CC2)nc1-c1ccc(OC)cc1 | 7.11 | 6.75 |  |
| CCOC(=O)c1c(C)nc(N2CCN(S(=O)(=O)c3ccc(N)c(OC)c3)CC2)nc1-c1ccc(OC)c(OC)c1 | 7.07 | < 6.70 |  |
| CCOC(=O)c1c(C)nc(N2CCN(S(=O)(=O)c3ccc(NC(C)=O)c(Cl)c3)CC2)nc1-c1ccccc1 | 6.84 | 6.81 |  |
| CCOC(=O)c1c(C)nc(N2CCN(S(=O)(=O)c3ccc(N)cc3)CC2)nc1-c1ccc(OC)c(OC)c1 | 7.17 | < 6.70 |  |
| CCOC(=O)c1c(C)nc(N2CCN(S(=O)(=O)c3ccc(NC(C)=O)c(F)c3)CC2)nc1-c1ccc(OC)c(OC)c1 | 7.12 | 6.73 |  |
| CCOC(=O)c1c(C)nc(N2CCN(S(=O)(=O)c3ccc(NC(C)=O)c(F)c3)CC2)nc1-c1ccccc1 | 7.01 | 6.71 |  |
| CCOC(=O)c1c(C)nc(N2CCN(S(=O)(=O)c3ccc(N)cc3)CC2)nc1-c1ccccc1 | < 6.70 | < 6.70 |  |
| CCOC(=O)c1c(C)nc(N2CCN(S(=O)(=O)c3ccc(NC(C)=O)c(OC)c3)CC2)nc1-c1ccc(OC)cc1 | 7.10 | 6.71 |  |
| CCOC(=O)c1c(C)nc(N2CCN(S(=O)(=O)c3ccc(N)c(F)c3)CC2)nc1-c1ccccc1 | < 6.70 | < 6.70 |  |
| CCOC(=O)c1c(C)nc(N2CCN(S(=O)(=O)c3ccc(NC(C)=O)cc3)CC2)nc1-c1ccccc1 | 6.93 | < 6.70 |  |
| CCOC(=O)c1c(C)nc(N2CCN(S(=O)(=O)c3ccc(N)cc3)CC2)nc1-c1ccc(OC)cc1 | 7.14 | 6.72 |  |
| CCOC(=O)c1c(C)nc(N2CCN(S(=O)(=O)c3ccc(N)c(OC)c3)CC2)nc1-c1ccccc1 | 7.07 | 6.73 |  |
| CCOC(=O)c1c(C)nc(N2CCN(S(=O)(=O)c3ccc(NC(C)=O)cc3)CC2)nc1-c1ccc(OC)c(OC)c1 | 7.05 | 6.78 |  |
| CCOC(=O)c1c(C)nc(N2CCN(S(=O)(=O)c3ccc(NC(C)=O)c(OC)c3)CC2)nc1-c1ccccc1 | 7.10 | 6.73 |  |
| CCc1ccc(NC(=O)COc2c(Cl)cc(Cl)cc2S(=O)(=O)N2CCN(C(=O)c3ccco3)CC2)cc1 |  |  | pIC50 (Acetylcholinesterase [3]): 5.26; pIC50 (Cholinesterase [4]): 5.04 |
| CCOC(=O)c1c(C)nc(N2CCN(S(=O)(=O)c3ccc(N)c(F)c3)CC2)nc1-c1ccc(OC)cc1 | 7.00 | 6.81 |  |
| CCOC(=O)c1c(C)nc(N2CCN(S(=O)(=O)c3ccc(NC(C)=O)c(Cl)c3)CC2)nc1-c1ccc(OC)cc1 | 7.06 | < 6.70 |  |
| CCOC(=O)c1c(C)nc(N2CCN(S(=O)(=O)c3ccc(NC(C)=O)c(OC)c3)CC2)nc1-c1ccc(OC)c(OC)c1 | 7.10 | < 6.70 |  |
| CCOC(=O)c1c(C)nc(N2CCN(S(=O)(=O)c3ccc(NC(C)=O)c(Cl)c3)CC2)nc1-c1ccc(OC)c(OC)c1 | 7.32 | 6.80 | Papp at 16 h [5]: 24.3 ×10⁻⁶ cm/s; pKi (Acetylcholinesterase [6]): 8.10; Activity [7]: 99.41% |
| CCOC(=O)c1c(C)nc(N2CCN(S(=O)(=O)c3ccc(N)c(F)c3)CC2)nc1-c1ccc(OC)c(OC)c1 | 7.18 | 6.75 |  |
| CCOC(=O)c1c(C)nc(N2CCN(S(=O)(=O)c3ccc(N)c(OC)c3)CC2)nc1-c1ccc(OC)cc1 | 7.16 | 6.73 |  |
| CCOC(=O)c1c(C)nc(N2CCN(S(=O)(=O)c3ccc(NC(C)=O)c(F)c3)CC2)nc1-c1ccc(OC)cc1 | 7.04 | 6.77 |  |
| CCOC(=O)c1c(C)nc(N2CCN(S(=O)(=O)c3ccc(N)c(Cl)c3)CC2)nc1-c1ccc(OC)c(OC)c1 | 7.29 | 6.81 | Papp at 16 h [5]: 23.7 ×10⁻⁶ cm/s |
| CCOC(=O)c1c(C)nc(N2CCN(S(=O)(=O)c3ccc(N)c(Cl)c3)CC2)nc1-c1ccccc1 | 7.10 | 6.86 |  |
